According to ChEMBL document CHEMBL1130249, “Cyclic enkephalin analogues with exceptional potency and selectivity for delta-opioid receptors” (J Med Chem, 1997):
Peptide text beside a SMILES is read from it.

Assays:
Type in all cases: tissue-based
[1] = target: Delta-type opioid receptor (Mus musculus, UniProt P32300); experiment: Inhibitory potency against Opioid receptor delta 1 was determined in electrically induced smooth muscle contractions of mouse vas deferens (MVD)
Outline: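 Vas deferens from male ICR mice (25–40 g), in Mg-free oxygenated Krebs at 37 °C under 0.5 g tension. Transmural stimulation at 0.1 Hz, 2.0-ms pulses, supramaximal voltage. […] IC50 from Hill fit of mean data from at least four tissues.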

Mu-type opioid receptor [2] = target: Mu-type opioid receptor (Rattus norvegicus, UniProt P33535); experiment: Inhibition of binding of radioligand [3H]CTOP to Opioid receptor mu 1 in rat brain
Outline: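 Rat whole brain (less cerebellum) membranes, preincubated 30 min at 25 °C to strip endogenous peptides. Displacement of 0.5 nM [3H]CTOP in 50 mM Tris-HCl pH 7.4 containing BSA, bestatin, bacitracin, captopril and toluenesulfonyl fluoride; 10 concentrations over an 800-fold range; 3 h at 25 °C; filtration.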

Mu-type opioid receptor [3] = experiment: Inhibitory potency against Opioid receptor mu 1 was determined in electrically induced strips of guinea pig ileum (GPI)
Outline: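 Ileum longitudinal muscle–myenteric plexus strips from male Hartley guinea pigs (250–500 g), in oxygenated Krebs at 37 °C under 1 g tension. Transmural stimulation at 0.1 Hz, 0.4-ms pulses, supramaximal voltage. IC50 from Hill fit of mean data from at least four tissues.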

[4] = target: Delta-type opioid receptor (Rattus norvegicus, UniProt P33533); experiment: Inhibition of binding of radioligand [3H][p-Cl-phe]-DPDPE to Opioid receptor delta 1 in rat brain
Delta-type opioid receptor (Rattus norvegicus, UniProt P33533), sequence (P33533 whole entry): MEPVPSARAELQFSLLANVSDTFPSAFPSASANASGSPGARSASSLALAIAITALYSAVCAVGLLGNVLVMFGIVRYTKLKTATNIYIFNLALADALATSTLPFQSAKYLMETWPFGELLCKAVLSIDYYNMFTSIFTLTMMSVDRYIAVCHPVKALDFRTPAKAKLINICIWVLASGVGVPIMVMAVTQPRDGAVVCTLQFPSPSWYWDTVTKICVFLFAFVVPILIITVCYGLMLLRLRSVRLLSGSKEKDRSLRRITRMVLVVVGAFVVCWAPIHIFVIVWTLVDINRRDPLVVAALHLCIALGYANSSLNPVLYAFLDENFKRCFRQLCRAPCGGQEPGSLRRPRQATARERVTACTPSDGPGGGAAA

Delta-type opioid receptor (Mus musculus, UniProt P32300), sequence (P32300 whole entry): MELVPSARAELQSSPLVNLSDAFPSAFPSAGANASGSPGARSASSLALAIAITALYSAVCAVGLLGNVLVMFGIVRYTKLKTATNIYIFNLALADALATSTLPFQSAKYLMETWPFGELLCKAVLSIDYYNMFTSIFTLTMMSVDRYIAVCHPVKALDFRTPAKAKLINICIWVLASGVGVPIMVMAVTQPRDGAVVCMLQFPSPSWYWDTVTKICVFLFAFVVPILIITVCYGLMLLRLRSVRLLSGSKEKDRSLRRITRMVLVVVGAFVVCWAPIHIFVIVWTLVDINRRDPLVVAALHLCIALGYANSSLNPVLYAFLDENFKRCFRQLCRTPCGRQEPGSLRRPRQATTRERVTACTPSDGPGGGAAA
Mu-type opioid receptor (Rattus norvegicus, UniProt P33535), sequence (P33535 whole entry): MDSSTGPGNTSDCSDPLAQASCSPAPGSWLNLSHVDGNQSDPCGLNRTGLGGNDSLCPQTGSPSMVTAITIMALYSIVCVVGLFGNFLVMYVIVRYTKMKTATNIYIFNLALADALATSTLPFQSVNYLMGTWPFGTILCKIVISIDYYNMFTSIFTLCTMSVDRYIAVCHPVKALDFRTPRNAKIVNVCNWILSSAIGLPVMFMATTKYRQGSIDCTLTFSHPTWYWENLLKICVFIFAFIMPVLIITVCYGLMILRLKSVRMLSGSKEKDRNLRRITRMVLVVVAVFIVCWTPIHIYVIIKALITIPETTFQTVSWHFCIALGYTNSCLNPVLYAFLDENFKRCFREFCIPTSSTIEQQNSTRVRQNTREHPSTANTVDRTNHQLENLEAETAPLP

CC1(C)SSC(C)(C)[C@@H](NC(=O)[C@@H](N)Cc2ccc(O)cc2)C(=O)NCC(=O)N[C@@H](Cc2ccc(F)cc2)C(=O)N[C@@H]1C(=O)N[C@@H](Cc1ccccc1)C(=O)O
IC50 [1]: 0.016 nM | IC50 (Mu-type opioid receptor [2]): 1650 nM | IC50 (Mu-type opioid receptor [3]): 740 nM | IC50 [4]: 0.43 nM

CC1(C)SSC(C)(C)[C@@H](NC(=O)[C@@H](N)Cc2ccc(O)cc2)C(=O)NCC(=O)N[C@@H](Cc2ccc(I)cc2)C(=O)N[C@@H]1C(=O)N[C@@H](Cc1ccccc1)C(=O)O
IC50 [1]: 0.8 nM | IC50 (Mu-type opioid receptor [2]): 7300 nM | IC50 (Mu-type opioid receptor [3]): 8700 nM | IC50 [4]: 0.47 nM

CC1(C)SSC(C)(C)[C@@H](NC(=O)[C@@H](N)Cc2ccc(O)cc2)C(=O)NCC(=O)N[C@@H](Cc2ccccc2)C(=O)N[C@@H]1C(=O)N[C@@H](Cc1ccccc1)C(=O)O
IC50 [1]: 1.89 nM | IC50 (Mu-type opioid receptor [2]): 11400 nM | IC50 (Mu-type opioid receptor [3]): 5800 nM | IC50 [4]: 4 nM

CC1(C)SSC(C)(C)[C@@H](NC(=O)[C@@H](N)Cc2ccc(O)cc2)C(=O)NCC(=O)N[C@@H](Cc2ccc(Br)cc2)C(=O)N[C@@H]1C(=O)N[C@@H](Cc1ccccc1)C(=O)O
IC50 [1]: 0.18 nM | IC50 (Mu-type opioid receptor [2]): 4200 nM | IC50 (Mu-type opioid receptor [3]): 3400 nM | IC50 [4]: 0.2 nM

CC1(C)SSC[C@@H](C(=O)N[C@@H](Cc2ccccc2)C(=O)O)NC(=O)[C@H](Cc2ccccc2)NC(=O)CNC(=O)[C@@H]1NC(=O)[C@@H](N)Cc1ccc(O)cc1 (HELM PEPTIDE1{Y.[CC(C)(S[*:3])[C@@H](N[*:1])C(=O)[*:2]].G.F.C.F}$PEPTIDE1,PEPTIDE1,2:R3-5:R3$$$V2.0)
IC50 (Mu-type opioid receptor [3]): 83 nM

CC1(C)SSC(C)(C)[C@@H](NC(=O)[C@@H](N)Cc2ccc(O)cc2)C(=O)NCC(=O)N[C@@H](Cc2ccc(Cl)cc2)C(=O)N[C@@H]1C(=O)N[C@@H](Cc1ccccc1)C(=O)O
IC50 [1]: 0.17 nM | IC50 (Mu-type opioid receptor [2]): 1700 nM | IC50 (Mu-type opioid receptor [3]): 420 nM | IC50 [4]: 0.4 nM
